Reference: ChEMBL document CHEMBL2086283, “Novel 4-aminoquinoline-pyrimidine based hybrids with improved in vitro and in vivo antimalarial activity” (ACS Med Chem Lett, 2012)
Activity calls are given as the source filed them. The rule behind the calls is not given here.

How the values were obtained:
[1] = Selectivity index, ratio of IC50 for african green monkey Vero cells to IC50 for chloroquine-sensitive Plasmodium falciparum D6; type: toxicity, cell-based; details: read-out: Ratio IC50
How it was run: (§1)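 SI is the IC50 for cytotoxicity to Vero cells (monkey kidney fibroblasts) divided by the antimalarial IC50 against the named P. falciparum clone. Cytotoxicity was tested up to 60 μM.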

[2] = test system: HepG2; assay: Cytotoxicity against human HepG2 cells after 48 hrs by neutral red assay; type: cell-based; details: HepG2, 48 h
How it was run: (§2)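 Mammalian cell cytotoxicity was measured as IC50 in Vero (monkey kidney fibroblasts), LLC-PK11 (pig kidney epithelial) and HepG2 (human hepatoma) cells. The highest concentration tested was 60 μM. Values are the mean of two independent experiments ± SD.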

[3] = Cytotoxicity against pig LLC-PK11 cells after 48 hrs by neutral red assay; type: cell-based; details: Sus scrofa, LLC-PK11, 48 h; how it was run: as §2
[4] = test system: Plasmodium falciparum; assay: Antiplasmodial activity against chloroquine-resistant Plasmodium falciparum W2 infected in red blood cells after 72 hrs by parasitic LDH assay; type: functional, organism-based; details: W2, 72 h
[5] = test system: Vero; assay: Cytotoxicity against african green monkey Vero cells after 48 hrs by neutral red assay; type: cell-based; details: chlorocebus sabaeus; how it was run: as §2
[6] = Selectivity index, ratio of IC50 for african green monkey Vero cells to IC50 for chloroquine-resistant Plasmodium falciparum W2; type: toxicity, cell-based; details: read-out: Ratio IC50; how it was run: as §1
[7] = test system: Plasmodium falciparum; assay: Antiplasmodial activity against chloroquine-sensitive Plasmodium falciparum D6 infected in red blood cells after 72 hrs by parasitic LDH assay; type: functional, organism-based; details: D6, 72 h
[8] = test system: Vero; assay: Cytotoxicity against african green monkey Vero cells up to 60 uM after 48 hrs by neutral red assay; type: cell-based; details: chlorocebus sabaeus; how it was run: as §2
[9] = test system: Plasmodium falciparum; assay: Ratio of chloroquine IC50 to compound IC50 for chloroquine-resistant Plasmodium falciparum W2; type: functional
[10] = test system: Mus musculus; assay: Toxicity in mouse infected with Plasmodium berghei assessed as host survival at 10 mg/kg, po administered QD for 3 days measured on day 28; type: organism-based; set-up: dose 10 mg/kg, route oral; details: in vivo, 72 h
[11] = test system: Plasmodium berghei; assay: Antimalarial activity against Plasmodium berghei infected in mouse assessed as suppression in parasitemia at 10 mg/kg, po administered QD for 3 days measured on day 7 relative to control; type: functional
How it was run: (§3)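 P. berghei-infected mice, 5 per group, dosed by oral gavage once daily on days 0, 1 and 2 postinfection, with a vehicle control arm. Mice were followed to day 28 postinfection for apparent toxicity, parasitemia and survival. Parasitemia suppression is expressed against mean vehicle-control parasitemia set as 100%, and cure is the number cured per 5 mice.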

[12] = test system: Plasmodium berghei; assay: Antimalarial activity against Plasmodium berghei infected in mouse assessed as suppression in parasitemia at 3.3 mg/kg, po administered QD for 3 days measured on day 5 relative to control; type: functional; how it was run: as §3
[13] = test system: Plasmodium berghei; assay: Antimalarial activity Plasmodium berghei infected in mouse assessed as cure from infection at 10 mg/kg, po administered QD for 3 days measured on day 28; type: functional, organism-based; set-up: dose 10 mg/kg; how it was run: as §3
[14] = test system: Plasmodium berghei; assay: Antimalarial activity against Plasmodium berghei infected in mouse assessed as suppression in parasitemia at 30 mg/kg, po administered QD for 3 days measured on day 7 relative to control; type: functional; how it was run: as §3
[15] = test system: Mus musculus; assay: Toxicity in mouse infected with Plasmodium berghei assessed as host survival at 30 mg/kg, po administered QD for 3 days measured on day 28; type: organism-based; set-up: dose 30 mg/kg, route oral; details: in vivo, 72 h
[16] = test system: HepG2; assay: Cytotoxicity against human HepG2 cells up to 60 uM after 48 hrs by neutral red assay; type: cell-based; details: hepg2, 48 h; how it was run: as §2
[17] = Cytotoxicity against pig LLC-PK11 cells up to 60 uM after 48 hrs by neutral red assay; type: cell-based, Sus scrofa; details: llc-pk11, 48 h; how it was run: as §2
[18] = test system: Plasmodium berghei; assay: Antimalarial activity Plasmodium berghei infected in mouse assessed as cure from infection at 3.3 mg/kg, po administered QD for 3 days measured on day 28; type: functional, organism-based; set-up: dose 3.3 mg/kg; how it was run: as §3
[19] = test system: Plasmodium berghei; assay: Antimalarial activity Plasmodium berghei infected in mouse assessed as mean survival time at 10 mg/kg, po administered QD for 3 days (reference value: 15.2 days); type: functional
[20] = test system: Plasmodium berghei; assay: Antimalarial activity against Plasmodium berghei infected in mouse assessed as suppression in parasitemia at 10 mg/kg, po administered QD for 3 days measured on day 5 relative to control; type: functional; how it was run: as §3
[21] = test system: Plasmodium berghei; assay: Antimalarial activity against Plasmodium berghei infected in mouse assessed as suppression in parasitemia at 3.3 mg/kg, po administered QD for 3 days measured on day 7 relative to control; type: functional; how it was run: as §3
[22] = test system: Plasmodium berghei; assay: Antimalarial activity against Plasmodium berghei infected in mouse assessed as suppression in parasitemia at 30 mg/kg, po administered QD for 3 days measured on day 5 relative to control; type: functional; how it was run: as §3
[23] = test system: Plasmodium falciparum; assay: Ratio of chloroquine IC50 to compound IC50 for chloroquine-sensitive Plasmodium falciparum D6; type: functional
[24] = test system: Plasmodium falciparum; assay: Ratio of artemesin IC50 to compound IC50 for chloroquine-sensitive Plasmodium falciparum D6; type: functional
[25] = test system: Mus musculus; assay: Toxicity in mouse infected with Plasmodium berghei assessed as host survival at 3.3 mg/kg, po administered QD for 3 days measured on day 28; type: organism-based; set-up: dose 3.3 mg/kg, route oral; details: in vivo, 72 h
[26] = test system: Plasmodium berghei; assay: Antimalarial activity Plasmodium berghei infected in mouse assessed as cure from infection at 30 mg/kg, po administered QD for 3 days measured on day 28; type: functional; how it was run: as §3
[27] = test system: Plasmodium berghei; assay: Antimalarial activity Plasmodium berghei infected in mouse assessed as mean survival time at 30 mg/kg, po administered QD for 3 days (reference value: 15.2 days); type: functional
[28] = test system: Plasmodium berghei; assay: Antimalarial activity Plasmodium berghei infected in mouse assessed as mean survival time at 3.3 mg/kg, po administered QD for 3 days (reference value: 15.2 days); type: functional

| Structure (SMILES) | selectivity ratio [1] | IC50 [2] | IC50 [3] | IC50 [4] | IC50 [5] | selectivity ratio [6] | IC50 [7] | Activity [8] | Ratio IC50 [9] | Activity [16] | Activity [17] | further results |
| --- | --- | --- | --- | --- | --- | --- | --- | --- | --- | --- | --- | --- |
| Cc1cc(NCCCCCCNc2ccnc3cc(Cl)ccc23)nc(N2CCCCC2)n1 | 146 | 6400 nM | 6300 nM | 100 nM | 8800 nM | 88 | 60 nM |  |  |  |  |  |
| Cc1cc(NCCCNc2ccnc3cc(Cl)ccc23)nc(N2CCOCC2)n1 | > 3000 | 26200 nM | 35700 nM | 50 nM |  | > 1200 | 20 nM | Non-toxic | 6 |  |  |  |
| Cc1cc(NCCNc2ccnc3cc(Cl)ccc23)nc(N2CCN(C)CC2)n1 | > 12000 |  |  | 30 nM |  | > 2000 | 5 nM | Non-toxic | 6 | Non-toxic | Non-toxic | Activity [10]: Toxic; Activity [11]: 2%; Activity [12]: 23.5%; Activity [13]: inactive; Activity [14]: 100%; Activity [15]: Non-toxic; Activity [18]: inactive; MST [19]: 21.4 days; Activity [20]: 97%; Activity [21]: 35.2%; Activity [22]: 100%; Ratio IC50 [23]: 6; Ratio IC50 [24]: 2; Activity [25]: Toxic; Activity [26]: 80%; MST [27]: 28 days; MST [28]: 19.2 days |
| Cc1cc(NCCCCNc2ccnc3cc(Cl)ccc23)nc(N2CCN(C)CC2)n1 | > 3000 | 29500 nM | 34600 nM | 20 nM |  | > 3000 | 20 nM | Non-toxic | 6 |  |  |  |
| Cc1cc(NCCNc2ccnc3cc(Cl)ccc23)nc(N2CCOCC2)n1 | > 3000 |  |  | 140 nM |  | > 444 | 20 nM | Non-toxic |  | Non-toxic | Non-toxic |  |
| Cc1cc(NCCCCNc2ccnc3cc(Cl)ccc23)nc(N2CCCCC2)n1 | > 3000 |  |  | 90 nM |  | > 666 | 20 nM | Non-toxic | 6 | Non-toxic | Non-toxic |  |
| Cc1cc(Cl)nc(NCCCCNc2ccnc3cc(Cl)ccc23)n1 | > 353 | 46400 nM |  | 640 nM |  | > 94 | 170 nM | Non-toxic |  |  | Non-toxic |  |
| Cc1cc(NCCCCCCNc2ccnc3cc(Cl)ccc23)nc(Cl)n1 | 74.3 | 9100 nM | 15800 nM | 540 nM | 32700 nM | 60.6 | 440 nM |  |  |  |  |  |
| CCN1CCN(c2nc(C)cc(NCCCCNc3ccnc4cc(Cl)ccc34)n2)CC1 | 1620 | 15400 nM | 10700 nM | 20 nM | 32400 nM | 1620 | 20 nM |  | 6 |  |  |  |
| Cc1cc(NCCCCNc2ccnc3cc(Cl)ccc23)nc(Cl)n1 | > 500 |  |  | 680 nM |  | > 88 | 120 nM | Non-toxic |  | Non-toxic | Non-toxic |  |
| Cc1cc(Cl)nc(NCCNc2ccnc3cc(Cl)ccc23)n1 | 205 | 43000 nM | 42300 nM | 810 nM | 43000 nM | 53.1 | 210 nM |  |  |  |  |  |
| Cc1cc(NCCCNc2ccnc3cc(Cl)ccc23)nc(Cl)n1 | > 184 |  |  | 700 nM |  | > 85 | 330 nM | Non-toxic |  | Non-toxic | Non-toxic |  |
| C[C@@H]1CC[C@H]2[C@@H](C)C(=O)O[C@@H]3O[C@@]4(C)CC[C@@H]1[C@]32OO4 [ARTEMISININ] |  |  |  |  |  |  |  | Non-toxic |  | Non-toxic | Non-toxic |  |
| COc1cccc2c1C(=O)c1c(O)c3c(c(O)c1C2=O)C[C@@](O)(C(=O)CO)C[C@@H]3O[C@H]1C[C@H](N)[C@H](O)[C@H](C)O1 [DOXORUBICIN] |  | 1000 nM | 1050 nM |  | 8600 nM |  |  |  |  |  |  |  |
| Cc1cc(NCCCNc2ccnc3cc(Cl)ccc23)nc(N2CCCCC2)n1 | > 3000 |  |  | 210 nM |  | > 285 | 20 nM | Non-toxic |  | Non-toxic | Non-toxic |  |
| Cc1cc(NCCNc2ccnc3cc(Cl)ccc23)nc(Cl)n1 | > 370 |  |  | 500 nM |  | > 120 | 160 nM | Non-toxic |  | Non-toxic | Non-toxic |  |
| Cc1cc(NCCCCCCNc2ccnc3cc(Cl)ccc23)nc(N2CCN(C)CC2)n1 | 1480 | 6300 nM | 7200 nM | 16 nM | 10400 nM | 650 | 7 nM |  | 6 |  |  | Ratio IC50 [23]: 6; Ratio IC50 [24]: 2 |
| Cc1cc(NCCCCCCNc2ccnc3cc(Cl)ccc23)nc(N2CCOCC2)n1 | 503 | 6400 nM | 11100 nM | 140 nM | 15100 nM | 107 | 30 nM |  |  |  |  |  |
| Cc1cc(Cl)nc(NCCCCCCNc2ccnc3cc(Cl)ccc23)n1 | 353 | 8100 nM | 24000 nM | 580 nM | 49400 nM | 85.2 | 140 nM |  |  |  |  |  |
| CCN1CCN(c2nc(C)cc(NCCCNc3ccnc4cc(Cl)ccc34)n2)CC1 | > 10000 |  |  | 60 nM |  | > 1000 | 6 nM | Non-toxic | 6 | Non-toxic | Non-toxic | Activity [10]: Toxic; Activity [11]: 27.1%; Activity [12]: 20.1%; Activity [13]: inactive; Activity [14]: 100%; Activity [15]: Non-toxic; Activity [18]: inactive; MST [19]: 15.2 days; Activity [20]: 73.9%; Activity [21]: 19.1%; Activity [22]: 100%; Ratio IC50 [23]: 6; Ratio IC50 [24]: 2; Activity [25]: Toxic; Activity [26]: 20%; MST [27]: 27.2 days; MST [28]: 20.2 days |
| Cc1cc(Cl)nc(NCCCNc2ccnc3cc(Cl)ccc23)n1 | > 250 |  |  | 1170 nM |  | > 51.3 | 240 nM | Non-toxic |  | Non-toxic | Non-toxic |  |
| Cc1cc(NCCCNc2ccnc3cc(Cl)ccc23)nc(N2CCN(C)CC2)n1 | > 8570 | 26700 nM | 34600 nM | 60 nM |  | > 1000 | 7 nM | Non-toxic | 6 |  |  | Ratio IC50 [23]: 6; Ratio IC50 [24]: 2 |
